Where two headings read alike, the source gives them in different places. Non-standard residues stand in square brackets, D forms with d. Residues, ends and D or L forms follow the SMILES beside them. ξ: configuration not given here. Aoe = N[C@@H](CCCCCC(=O)[C@@H]1CO1)C(=O)O; Aoe(9ξ) = N[C@@H](CCCCCC(=O)C1CO1)C(=O)O; Pip = O=C(O)[C@@H]1CCCCN1
Experiments:
[1] = system: HepG2 hepatocarcinoma cells; assay: MTS human cell cytotoxicity assay; format: cell-based; conditions: for EC50: read-out: HepG2 EC50
P. falciparum strain Dd2 = assay: SYBR Green I fluorescence antiplasmodial assay, Dd2; format: cell-based, Plasmodium falciparum
[2] = system: acetyl-histone H4 in 3D7 parasite culture; assay: Immunoblot of histone H4 hyperacetylation; format: cell-based, Plasmodium falciparum; conditions: 3D7 trophozoites, 5× EC50, 4 h, versus DMSO
recombinant PfHDAC1 = biological target: T1, recombinant PfHDAC1 (Plasmodium falciparum, UniProt Q7K6A1); assay: biochemical
T1 sequence (Q7K6A1 1-449): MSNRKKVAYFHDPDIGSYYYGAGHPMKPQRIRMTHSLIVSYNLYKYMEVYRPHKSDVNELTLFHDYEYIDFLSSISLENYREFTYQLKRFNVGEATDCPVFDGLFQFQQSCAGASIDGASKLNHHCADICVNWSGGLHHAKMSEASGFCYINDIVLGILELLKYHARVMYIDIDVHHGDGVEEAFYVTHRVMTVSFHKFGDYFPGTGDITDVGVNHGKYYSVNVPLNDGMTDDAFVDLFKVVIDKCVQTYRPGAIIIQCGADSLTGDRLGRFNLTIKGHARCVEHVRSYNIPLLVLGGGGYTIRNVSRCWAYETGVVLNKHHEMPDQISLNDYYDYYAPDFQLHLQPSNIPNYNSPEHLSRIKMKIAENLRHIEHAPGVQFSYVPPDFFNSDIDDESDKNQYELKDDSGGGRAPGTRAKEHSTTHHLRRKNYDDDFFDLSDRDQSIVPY

P. falciparum 3D7 = conditions: read-out: P. falciparum 3D7 EC50; literature values; cited from earlier work
[3] = system: synchronous Dd2 parasites; assay: Stage specific inhibition assay; format: cell-based, Plasmodium falciparum; conditions: 5 × EC50, synchronous Dd2
Summary of the method: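 Stage development assessed by Giemsa smears at every condition and time point, plus flow cytometry. Flow samples fixed in 4% paraformaldehyde for 30 min at 37°C, washed 3x in PBS, held at 4°C, then resuspended in 0.25% Triton X-100 and shaken at 500 RPM for 10 min. Parasites gated against an uninfected RBC control; treated-culture histograms overlaid on vehicle-treated culture.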

[4] = system: histone H4 acetylation in Plasmodium culture; assay: Immunofluorescence assay with anti-acetyl histone H4; format: cell-based, Plasmodium falciparum; conditions: synchronous cultures, 5x EC50
[5] = system: asynchronous P. falciparum Dd2 parasites; assay: Rate of killing assay with compound wash-off; format: cell-based, Plasmodium falciparum; conditions: 10 × EC50, exposure 24 or 48 h, then wash-off
[6] = 48 h treatment, MTS, mean of triplicate ± SE/SEM
[7] = read-out: PfHDAC1 IC50, recombinant enzyme, 2 h at 37°C, mean of duplicate ± SEM

CC1(C)NC(=O)[C@H](CCCCCC(=O)[C@H]2CO2)NC(=O)[C@H]2CCCN2C(=O)[C@H](Cc2ccccc2)NC1=O [Compound 1, chlamydocin]
Selectivity Index (SI) ([1]; HepG2 EC50 / average of Dd2 EC50 and 3D7 EC50): 17
EC50 ([1]; Homo sapiens, HepG2, 48 h): 530 ± 7 nM
EC50 (P. falciparum strain Dd2; Plasmodium falciparum, DD2, 72 h, read-out: Dd2 EC50): 31 ± 7 nM

C[C@@H]1NC(=O)[C@H](CCCCCC(=O)[C@@H]2CO2)NC(=O)[C@H]2CCCN2C(=O)[C@H](Cc2ccccc2)NC1=O [Compound 2, 1-alaninechlamydocin] (cyclo(AF[dP][Aoe]))
EC50 [1, 6]: 38 ± 6 nM
histone H4 acetylation (Western blot) [2]: hyperacetylation

CC(C)C[C@@H]1NC(=O)[C@@H](Cc2ccccc2)NC(=O)[C@H](CCCCCC(=O)C2CO2)NC(=O)[C@@H]2CCCCN2C1=O (some centres unmarked) [Compound 11, WF-3161] (cyclo(L[Pip][Aoe(9ξ)][dF]))
IC50 (recombinant PfHDAC1; [7]): 2 ± 2 nM
EC50 [1, 6]: 22000 ± 900 nM

C[C@@H]1NC(=O)[C@H]2CCCN2C(=O)[C@H](CCCCCC(=O)[C@@H]2CO2)NC(=O)[C@@H](C)NC1=O [HC toxin]
EC50 (P. falciparum 3D7): 29 ± 2 nM

O=C(CCCCCCC(=O)Nc1ccccc1)NO [SAHA, suberanilohydroxamic acid]
IC50 (recombinant PfHDAC1): 92 ± 20 nM
effect of treatment at 6 HPI [3]: resemble late trophozoite
effect of treatment at 42 HPI [3]: partially inhibited at schizogony
histone H4 acetylation (immunofluorescence) [4]: noticeable increase in histone H4 acetylation
histone H4 acetylation (Western blot) [2]: hyperacetylation

Deoxy-WF 20782B [Compound 5]
EC50 [1, 6]: 880 ± 50 nM
fold increase in EC50 compared with epoxide or alcohol R1 analogs (P. falciparum strain Dd2; ethyl analog versus analogs with epoxide or alcohol at R1): 2–6 fold

FR235222 [Compound 3]
killing profile [5]: plasmodistatic
EC50 [1, 6]: 260 ± 60 nM

NA 1309 [Compound 7]
IC50 (recombinant PfHDAC1; [7]): 6300 ± 800 nM
EC50 [1, 6]: > 25000 nM

WF 27082F [Compound 4]
EC50 [1, 6]: 150 ± 40 nM
